# Compound activity deposited in PubChem BioAssay by several laboratories.
# CSC inhib: cancer stem cell inhibition; cancer stem cell-like cells viability, luminescence; inhibition, % at 7.5 µM; actives 1.1% (n = 300,000); AID 2717; in the data active = inhibition above about 75%; inconclusive = no clear call, values can overlap the other calls; tested in HMLE shEcad cells
# T cruzi inh: T. cruzi replication inhibition; T. cruzi beta-gal in NIH3T3, luminescence, 90 h; inhibition, % (concentration not given with the values); actives 1.4% (n = 300,000);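 active = mean inhibition across valid replicates above about 55%, limit read from the data; inconclusive = mean below that limit but half or more replicates reach it; inactive = mean below it, under half of replicates reach it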;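 note: signal also drops with host cell toxicity which is not excluded here; 0% = plate median of DMSO wells and 100% = zero luminescence signal; higher percent means less beta-gal luminescence so fewer parasites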
#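 System: Mouse NIH/3T3 fibroblasts infected with β-gal-expressing T. cruzi Tulahuen C4 | Quantity: NIH/3T3 cells, 5,000 per well | Reagent: 5000 reporter trypomastigotes per well | Dosing: Compound pinned at 50 nL/well, DMSO | Schedule: 3 h host attachment, then at least 90 h co-culture | Detection: GalScreen luminescence, 60 min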
# WT yeast gro inh: growth inhibition of WT yeast, mitochondrial fusion screen | mitochondrial fusion phenotypic screen, WT strain | inhibition, % at 10 µM | actives 2.1% (n = 190,000) | AID 1362; in the data active = inhibition above about 58%; tested in S. cerevisiae
# Efflux pump inh: antifungal efflux pump inhibition, Nile Red retention | S. cerevisiae Candida pump triplex | inhibition, % at 10 µM | actives 0.44% (n = 330,000) | AID 485275;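 active = plate passing quality check with inhibition over a set limit, or well fluorescence over plate mean plus 4 SD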;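 note: Nile Red retained in pooled yeast measured as flow cytometry median fluorescence; 0% = buffer negative control and 100% = Enniatin B positive control; higher means more Nile Red kept so more efflux inhibition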
# Beta apoptosis: blocks beta cell apoptosis | INS-1E cytokine-induced death, ATP luminescence, 48 h; percent of positive-control rescue, neutral wells zero | protection from apoptosis, % (concentration not given with the values) | actives 0.8% (n = 300,000) | AID 435005;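 active = Every replicate reaches about 75%, or at least half do and their mean reaches it too, limit read from the data; inconclusive = At least half of replicates reach the limit but their mean does not; inactive = Under half of replicates reach the limit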;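 note: 0% = cytokine-treated negative control wells and 100% = positive control rescue; higher means more ATP so stronger rescue from cytokine killing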
# SUMO Mot1 rescue: inhibitors of SUMOylation pathway: yeast Mot1-301 growth rescue. S. cerevisiae Mot1-301 growth rescue, ATP luminescence, 38.5C; percent above DMSO median, 100 means doubled. growth rescue, % at 18.8 µM. actives 1% (n = 320,000);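 active = every valid replicate shows activation above 250% relative to neutral control wells; inactive = the rest, any valid replicate at or below 250%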;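 note: OY570 slx delta 5 strain wells were the positive control but not used for scaling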
# The depositor's hits bear a star; ? = inconclusive; . = no result given. This is a sample that favours compounds with a hit; in the whole collection about 4.8% have one here.
SMILES,CSC inhib,T cruzi inh,WT yeast gro inh,Efflux pump inh,Beta apoptosis,SUMO Mot1 rescue
CSc1nncc(/C(C)=N\Nc2ccccc2)n1,0,-1,10,0,7,297*
CCOC(=O)CSc1ccc(C(=O)NCCCN2CCOCC2)cc1[N+](=O)[O-],-19,11,.,0,-5,-3
CCC(O)CC(C(=O)NNc1ccccc1)C(=O)NNc1ccccc1 (stereo unspecified),-10,5,22,0,1,268*
Cc1c(CN2CCC(CO)(CCOc3ccccc3)CC2)c(=O)n(-c2ccccc2)n1C,-8,-4,-13,0,-1,-20
Cc1ccc(C2CC(c3ccc(Cl)cc3)n3nc(N)nc3N2)cc1 (stereo unspecified),16,21,6,0,0,-5
Cc1ccc(-c2nc(CN(C)C(C3CC3)C3CC3)c(C)o2)cc1,-7,3,6,0,-12,316*
COc1ccc(NS(=O)(=O)c2csc(C(=O)N3CCCC3)c2)c(OC)c1,3,-6,.,0,2,-9
COc1ccc(C2CC(c3ccccc3)=NN2c2ccc(S(N)(=O)=O)cc2)cc1 (stereo unspecified),-14,57*,66*,0,6,.
COC(=O)c1ccncc1C(=O)Nc1ccc(OC)cc1,-11,-15,-14,0,-4,-4
Cc1onc(-c2c(F)cccc2Cl)c1C(N)=S,5,-10,-15,0,-4,66
O=C1CC(c2cccc(Cl)c2)CC(O)=C1C=Nc1cccc(Cl)c1 (stereo unspecified),8,2,81*,0,-5,19
Cc1nc(C(=O)NC2CCCCC2)sc1C1(C)CC(c2cccc([N+](=O)[O-])c2)=NO1 (stereo unspecified),16,48,.,0,12,-3
COc1cccc(NC(=O)Cn2c(=O)n(C)c(=O)c3sc4c(c32)COC(C)(C)C4)c1,-9,6,.,0,5,27
O=C1C=C(Nc2ccccc2)C(=O)c2ccccc21,52,3,64*,0,84*,-40
Cc1ccc(CNC(=O)Cn2cnc3cc([N+](=O)[O-])ccc3c2=O)cc1,-9,50,-38,0,-8,2
Cc1ccc(CNS(=O)(=O)c2ccc(C)s2)cc1,3,-18,.,0,.,28
CC(C)(C)N1C(=O)[C@H]2[C@@H](c3ccc(Br)cc3)N3C(=O)N(c4ccccc4)C(=O)[C@@]3(Cc3ccccc3)[C@H]2C1=O,-10,-5,.,0,-1,-20
COc1ccc(CCNc2ncnc3sccc23)cc1OC,2,-58,-13,0,111*,-14
CCCc1cc(C(=O)Cc2ccc(F)cc2)c(O)cc1O,82*,-4,82*,0,4,13
N#Cc1ccccc1OCC(=O)OCCCOC(=O)COc1ccccc1C#N,-4,-18,.,0,-7,300*
CN1CCN(S(=O)(=O)c2ccc3c(c2)OCCO3)CC1,-4,0,7,0,-1,-7
C(=C\c1ccccc1)/CN1CCN(c2ncnc3c2oc2ccccc23)CC1,-12,-12,67*,0,50,50
CC(C)n1c(CSCc2ccc(Cl)cc2Cl)n[nH]c1=S,18,12,65*,0,-5,-6
CN(C)/C=C(\C=N\OCc1ccc(Cl)cc1Cl)C(=O)Nc1ccc(Cl)c(Cl)c1,85*,-5,84*,0,-1,-37
CCn1cc(CN2CCCC(C(=O)c3ccc(-c4ccccc4)c(F)c3)C2)cn1 (stereo unspecified),32,55*,.,0,6,138
SMILES,CSC inhib,T cruzi inh,WT yeast gro inh,Efflux pump inh,Beta apoptosis,SUMO Mot1 rescue
CCOP(=O)(OCC)c1nc(/C=C/c2ccccc2)oc1NCc1ccccc1,1,20,83*,0,-5,42
O=C(Nc1cc(C(F)(F)F)ccc1N1CCCCC1)c1ccc(Br)o1,82*,30,-2,0,1,-16
N#C/C(=C\Nc1ccc2c(c1)OCCO2)C(=O)NCc1ccco1,-7,-9,.,0,-5,-10
CCCCC(=O)NC(c1ccccc1)c1ccc2cccnc2c1O (stereo unspecified),110*,57*,.,0,99*,-2
COc1ccccc1C1CC(=O)Nc2cc(C)c(C)cc21 (stereo unspecified),39,19,.,0,6,-14
Cc1cc(C)nc(NN2C(=O)/C(=C/c3ccccc3)SC2=S)n1,-3,-1,4,0,-3,-11
CC(C)(C)C1CCC2(CC1)C(C#N)=C(SCC(=O)NC1CCCCC1)NC(=O)C2C#N (stereo unspecified),?,-5,-4,0,107*,20
Cc1ccc(C)c(NS(=O)(=O)c2cc(C(=O)Nc3ccccc3-c3ccccc3)ccc2C)c1,38,26,40,0,23,102
Cc1cc(C)c(C(=O)/C=C/c2ccc(C(C)C)cc2)c(=O)[nH]1,84*,16,-26,0,-31,9
CCOc1ccccc1NC(=O)CN(c1ccc(OC)cc1OC)S(=O)(=O)c1ccccc1[N+](=O)[O-],19,39,3,0,-19,1
COC(=O)C1CCN(C(=O)[C@H](C)NC(=O)C2CC(=O)N(c3ccc(F)cc3)C2)CC1 (stereo partly specified),-13,1,.,0,-4,1
OCCN1CCN(CCCc2c3c(cc4c2CCC4)CCC3)CC1,95*,18,-9,0,-7,4
Cc1nc(-c2cccc(NS(=O)(=O)c3ccccc3)c2)cs1,-13,5,-8,0,-7,32
S=C1NC[C@H](Cc2ccccc2)N1CCCCC1CCCCC1,136*,3,59,0,-11,-14
Cc1cccc(NC(=S)NC(NC(=O)OCc2ccccc2)C(Cl)(Cl)Cl)c1 (stereo unspecified),34,57*,-2,0,10,26
COc1ccc(CN(C(=O)Cc2cccs2)C(C(=O)NC2CCCC2)c2ccncc2)cc1 (stereo unspecified),-31,66*,10,0,1,6
O=[N+]([O-])c1cc(NCCO)c(N2CCCCCC2)c2nonc12,-3,7,.,0,5,-7
NS(=O)(=O)c1ccc(N=Nc2c(O)ccc3ccccc23)cc1,27,4,-7,0,-6,23
Cc1ccc(-c2nn(-c3cc(N4CCNCC4)ccc3[N+](=O)[O-])c(=O)c3ccccc23)cc1,20,73*,10,1,6,-17
O=c1c(Cl)c(NCc2ccccc2Cl)cnn1C12CC3CC(CC(C3)C1)C2,95*,22,35,0,13,-25
